Source: ChEMBL document CHEMBL1125523, “Novel indolodioxanes with antihypertensive effects: potent ligands for the 5-HT1A receptor” (J Med Chem, 1992)

Key:
[1] = target: T1, 5-hydroxytryptamine receptor 1A (Homo sapiens, UniProt P08908); assay: Displacement of [3H]8-OH-DPAT from 5-hydroxytryptamine 1A receptor expressed in CHO cell membranes
T1 sequence (P08908 whole entry): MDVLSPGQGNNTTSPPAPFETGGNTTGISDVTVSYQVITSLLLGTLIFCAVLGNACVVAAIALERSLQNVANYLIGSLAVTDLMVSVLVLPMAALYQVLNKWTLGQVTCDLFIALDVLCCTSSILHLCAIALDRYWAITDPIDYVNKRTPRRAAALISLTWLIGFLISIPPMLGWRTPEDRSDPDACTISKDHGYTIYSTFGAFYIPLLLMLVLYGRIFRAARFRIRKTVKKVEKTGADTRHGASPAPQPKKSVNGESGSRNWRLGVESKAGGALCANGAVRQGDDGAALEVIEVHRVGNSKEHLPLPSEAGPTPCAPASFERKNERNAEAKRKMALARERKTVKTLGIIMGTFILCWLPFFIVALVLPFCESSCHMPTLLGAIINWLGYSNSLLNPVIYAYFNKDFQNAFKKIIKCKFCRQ
Method in brief: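 [3H]8-OH-DPAT (164.5 Ci/mmol, 1 nM) competition on CHO membranes expressing a cloned mammalian 5-HT1A receptor. Ten drug concentrations in duplicate. IC50 from a nonlinear single-site fit, converted to Ki with Cheng–Prusoff. Ki in nM ± SEM.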

[2] = target: Serotonin 2 (5-HT2) receptor (Homo sapiens, UniProt P41595+P28223+P28335); assay: Binding affinity towards 5-hydroxytryptamine 2 receptor expressed in CHO cell membranes using [3H]ketanserin (60 Ci/mmol, 1 nM)
Method in brief: (§1)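 Competition binding on membranes from CHO cells expressing a cloned mammalian 5-HT2 receptor, with [3H]ketanserin (60 Ci/mmol, 1 nM). Ten drug concentrations run in duplicate. IC50 from a nonlinear single-site fit, converted to Ki by Cheng–Prusoff. Ki reported in nM ± SEM.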

[3] = target: T2, Adrenergic receptor alpha-1 (Rattus norvegicus, UniProt P15823+P23944+P43140); assay: Binding affinity towards Alpha-1 adrenergic receptor from rat whole brain using [3H]prazosin (18.1 Ci/mmol,0.9nanoM)as radioligand
T2 sequence (P15823 whole entry): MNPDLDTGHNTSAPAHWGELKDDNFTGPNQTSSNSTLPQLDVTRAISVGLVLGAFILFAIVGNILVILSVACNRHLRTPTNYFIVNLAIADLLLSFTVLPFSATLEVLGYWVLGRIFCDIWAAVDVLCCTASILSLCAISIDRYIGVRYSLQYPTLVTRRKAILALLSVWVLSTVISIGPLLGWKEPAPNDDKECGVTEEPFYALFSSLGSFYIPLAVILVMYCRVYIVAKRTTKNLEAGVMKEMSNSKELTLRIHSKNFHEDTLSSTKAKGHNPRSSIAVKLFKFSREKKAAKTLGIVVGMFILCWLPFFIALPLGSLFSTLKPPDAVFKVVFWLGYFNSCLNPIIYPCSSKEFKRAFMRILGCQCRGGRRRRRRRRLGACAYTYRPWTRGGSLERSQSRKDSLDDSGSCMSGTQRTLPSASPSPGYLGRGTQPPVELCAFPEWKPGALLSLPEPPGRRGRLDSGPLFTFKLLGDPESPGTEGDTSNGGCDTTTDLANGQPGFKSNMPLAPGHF
T2 sequence (P23944 whole entry): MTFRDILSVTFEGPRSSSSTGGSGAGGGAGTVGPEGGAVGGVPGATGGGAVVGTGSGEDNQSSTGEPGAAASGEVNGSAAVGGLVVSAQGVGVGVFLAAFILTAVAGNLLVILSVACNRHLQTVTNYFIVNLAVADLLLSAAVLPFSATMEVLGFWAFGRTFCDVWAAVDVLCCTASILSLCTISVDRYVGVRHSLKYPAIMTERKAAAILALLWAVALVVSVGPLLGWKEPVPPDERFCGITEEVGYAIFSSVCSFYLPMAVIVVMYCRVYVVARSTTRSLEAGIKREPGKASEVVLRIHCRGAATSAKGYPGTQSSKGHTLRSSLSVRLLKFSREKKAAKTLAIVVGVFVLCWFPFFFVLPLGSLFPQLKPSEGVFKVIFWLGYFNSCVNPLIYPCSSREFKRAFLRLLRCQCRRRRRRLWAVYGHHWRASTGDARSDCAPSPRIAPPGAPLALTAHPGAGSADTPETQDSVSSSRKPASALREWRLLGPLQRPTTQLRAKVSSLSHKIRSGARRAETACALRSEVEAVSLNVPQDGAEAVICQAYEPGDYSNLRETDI
T2 sequence (P43140 whole entry): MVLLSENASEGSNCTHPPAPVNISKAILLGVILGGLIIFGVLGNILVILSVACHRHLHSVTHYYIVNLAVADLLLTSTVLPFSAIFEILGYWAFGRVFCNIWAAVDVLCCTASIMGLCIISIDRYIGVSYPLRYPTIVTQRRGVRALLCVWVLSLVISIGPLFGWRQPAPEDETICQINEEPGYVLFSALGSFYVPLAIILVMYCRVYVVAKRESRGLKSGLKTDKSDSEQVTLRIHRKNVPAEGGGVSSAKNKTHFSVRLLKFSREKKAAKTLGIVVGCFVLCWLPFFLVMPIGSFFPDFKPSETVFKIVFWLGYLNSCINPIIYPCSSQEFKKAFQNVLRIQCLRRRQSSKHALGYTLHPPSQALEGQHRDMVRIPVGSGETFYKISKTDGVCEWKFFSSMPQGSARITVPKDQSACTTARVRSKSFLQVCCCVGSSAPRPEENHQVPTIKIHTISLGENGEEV
Method in brief: (§2)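 Rat whole-brain membranes displaced by test drug from [3H]prazosin (18.1 Ci/mmol, 0.9 nM). Ten concentrations in duplicate. IC50 by nonlinear single-site fit, then Ki via Cheng–Prusoff. Ki given in nM ± SEM.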

D(2) dopamine receptor [4] = target: T3, D(2) dopamine receptor (Homo sapiens, UniProt P14416); assay: Binding affinity towards Dopamine receptor D2 from mammalian clones expressed in CHO cell membranes using 2 (86.1 Ci/mmol,1.7nanoM)as radioligand
T3 sequence (P14416 whole entry): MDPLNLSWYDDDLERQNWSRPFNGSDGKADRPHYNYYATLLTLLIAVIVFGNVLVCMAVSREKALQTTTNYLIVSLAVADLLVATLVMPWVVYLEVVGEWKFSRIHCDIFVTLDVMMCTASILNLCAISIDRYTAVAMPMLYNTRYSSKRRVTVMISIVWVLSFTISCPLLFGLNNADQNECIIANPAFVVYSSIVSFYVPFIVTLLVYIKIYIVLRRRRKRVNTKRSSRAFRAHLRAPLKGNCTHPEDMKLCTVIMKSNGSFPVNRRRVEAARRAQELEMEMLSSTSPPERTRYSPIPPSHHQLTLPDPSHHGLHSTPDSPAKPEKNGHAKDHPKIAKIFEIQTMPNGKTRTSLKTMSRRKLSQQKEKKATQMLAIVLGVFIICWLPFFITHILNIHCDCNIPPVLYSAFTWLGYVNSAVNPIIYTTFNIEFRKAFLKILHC
Method in brief: (§3)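 Cloned mammalian D2 receptor in CHO cell membranes, radioligand [3H]U-86170 (86.1 Ci/mmol, 1.7 nM). Competition over ten drug concentrations in duplicate. IC50 from a single-site nonlinear fit, with Ki by Cheng–Prusoff. Values in nM ± SEM.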

Mus musculus [5] = assay: Result of hypothermia assay carried in Charles river CF-1 male mice at a dose of 0.01 mg/kg (s.c. administration); assay type: functional
Method in brief: (§4)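 Male CF-1 mice (18–22 g), four per dose, individually caged. Rectal temperature (°F) taken before and 20 min after a 0.1 mL sc injection. A fall of 2 °F or more counted as a positive hypothermic response. Doses started at 30 mg/kg and were lowered by half-log steps.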

D(2) dopamine receptor [6] = target: T3, D(2) dopamine receptor; assay: Compound was evaluated for the binding affinity towards Dopamine receptor D2 from mammalian clones expressed in CHO cell membranes using 2 (86.1 Ci/mmol,1.7nanoM)as radioligand; method in brief: as §3
Mus musculus [7] = assay: Result of hypothermia assay carried in Charles river CF-1 male mice at a dose of 17.3 mg/kg (s.c. administration); assay type: functional; method in brief: as §4
Mus musculus [8] = assay: Result of hypothermia assay carried in Charles river CF-1 male mice at a dose of 1.3 mg/kg (s.c. administration); assay type: functional
Method in brief: (§5)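 CF-1 male mice (18–22 g), four per dose, caged individually. Rectal temperature (°F) taken before dosing and 20 min after. A drop of 2 °F or more counted as positive. Doses started at 30 mg/kg and fell by half-log steps until 0/4 mice responded. Route: sc, 0.1 mL; po, 0.2 mL by oral syringe. ED50 by Spearman-Kärber.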

Mus musculus [9] = assay: Result of hypothermia assay carried in Charles river CF-1 male mice at a dose of 1.7 mg/kg (oral administration); assay type: functional; method in brief: as §5
[10] = Compound was evaluated for the binding affinity towards 5-hydroxytryptamine 2 receptor from mammalian clones expressed in CHO cell membranes using [3H]-ketanserin as radioligand; method in brief: as §1
[11] = target: T2, Adrenergic receptor alpha-1; assay: Compound was evaluated for the binding affinity towards Alpha-1 adrenergic receptor from rat whole brain using [3H]prazosin as radioligand; method in brief: as §2
D(2) dopamine receptor [12] = target: T3, D(2) dopamine receptor; assay: Compound was evaluated for the binding affinity towards Dopamine receptor D2 from mammalian clones expressed in CHO cell membranes using [3H]U-86170 as radioligand; method in brief: as §3
Mus musculus [13] = assay: Result of hypothermia assay carried in Charles river CF-1 male mice at a dose of 30 mg/kg (s.c. administration); assay type: functional; method in brief: as §4

Structure (SMILES)	Ki [1]	Ki [2]	Ki [3]	Ki (D(2) dopamine receptor [4])	other results
N#Cc1cc2c3c(ccc2[nH]1)OCC(CN1CCC2(CC1)C(=O)NCN2c1ccccc1)O3 (stereo unspecified)	0.5 nM	281 nM	6 nM	1.5 nM	Temperature decrease (Mus musculus [5]): 13 degrees F
COC(=O)c1cc2c3c(ccc2[nH]1)OCC(CN1CCC(n2c(O)nc4ccccc42)CC1)O3 (stereo unspecified)	0.6 nM	31.6 nM	1.8 nM	6.7 nM	–
O=C1NCN(c2ccccc2)C12CCN(CC1COc3ccc4[nH]ccc4c3O1)CC2 (stereo unspecified)	0.4 nM	–	–	–	Ki (D(2) dopamine receptor [6]): 0.2 nM
O=C(NCCCc1ccccc1)c1cc2c3c(ccc2[nH]1)OCC(CNCCCc1ccccc1)O3 (stereo unspecified)	1.6 nM	27.6 nM	11.4 nM	41 nM	–
O=C1NCN(c2ccccc2)C12CCN(CC1COc3ccc4[nH]c(CO)cc4c3O1)CC2 (stereo unspecified)	0.6 nM	> 1722 nM	8.8 nM	2 nM	–
CCCCOC(=O)c1cc2c3c(ccc2[nH]1)OCC(CN1CCC2(CC1)C(=O)NCN2c1ccccc1)O3 (stereo unspecified)	3 nM	92.6 nM	39.6 nM	5.7 nM	–
O=C(O)c1cc2c3c(ccc2[nH]1)OCC(CN1CCC2(CC1)C(=O)NCN2c1ccccc1)O3 (stereo unspecified)	17.8 nM	> 1722 nM	> 862 nM	58 nM	Temperature decrease (Mus musculus [7]): 3.6 degrees F
CCOC(=O)C1CCN(CC2COc3ccc4[nH]c(C(=O)OC)cc4c3O2)CC1 (stereo unspecified)	1.2 nM	170 nM	12.3 nM	255 nM	–
NC(=O)c1cc2c3c(ccc2[nH]1)OCC(CN1CCC2(CC1)C(=O)NCN2c1ccccc1)O3 (stereo unspecified)	0.3 nM	> 1722 nM	29.4 nM	1.8 nM	–
O=C(OCc1ccccc1)c1cc2c3c(ccc2[nH]1)OCC(CN1CCC2(CC1)C(=O)NCN2c1ccccc1)O3 (stereo unspecified)	1 nM	143 nM	30.4 nM	5.8 nM	Temperature decrease (Mus musculus [7]): 5.6 degrees F
COC(=O)c1cc2c3c(ccc2[nH]1)OCC(CNCCCc1ccccc1)O3 (stereo unspecified)	0.2 nM	38.7 nM	0.6 nM	15.9 nM	Temperature decrease (Mus musculus [8]): 13.6 degrees F; Temperature decrease (Mus musculus [9]): 8.8 degrees F
COC(=O)c1cc2c3c(ccc2[nH]1)OCC(CN1CCC2(CC1)C(=O)NCN2c1ccccc1)O3 (stereo unspecified)	0.9 nM	–	–	–	Ki [10]: 640 nM; Ki [11]: 11.4 nM; Ki (D(2) dopamine receptor [12]): 3.1 nM; Temperature decrease (Mus musculus [13]): 3.2 degrees F
COC(=O)c1cc2c3c(ccc2[nH]1)OCC(CN1CCC(Nc2ccccc2)(C(N)=O)CC1)O3 (stereo unspecified)	22 nM	171 nM	19.8 nM	> 388 nM	–
